# ChEMBL document CHEMBL1132804, “Inhibitors of src tyrosine kinase: the preparation and structure-activity relationship of 4-anilino-3-cyanoquinolines and 4-anilinoquinazolines” (Bioorg Med Chem Lett, 2000)
# Target: T1, Proto-oncogene tyrosine-protein kinase Src (Homo sapiens, UniProt P12931)
# Experiment: In vitro inhibition of c-src tyrosine kinase.
# Procedure, shortened: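 ELISA tyrosine kinase kit format. ATP was then added to start the reaction, which ran 1 h at 30 °C and was stopped with EDTA. Duplicate testing; IC50 is the average of two determinations.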
# T1 sequence (P12931 2-536 limits assumed): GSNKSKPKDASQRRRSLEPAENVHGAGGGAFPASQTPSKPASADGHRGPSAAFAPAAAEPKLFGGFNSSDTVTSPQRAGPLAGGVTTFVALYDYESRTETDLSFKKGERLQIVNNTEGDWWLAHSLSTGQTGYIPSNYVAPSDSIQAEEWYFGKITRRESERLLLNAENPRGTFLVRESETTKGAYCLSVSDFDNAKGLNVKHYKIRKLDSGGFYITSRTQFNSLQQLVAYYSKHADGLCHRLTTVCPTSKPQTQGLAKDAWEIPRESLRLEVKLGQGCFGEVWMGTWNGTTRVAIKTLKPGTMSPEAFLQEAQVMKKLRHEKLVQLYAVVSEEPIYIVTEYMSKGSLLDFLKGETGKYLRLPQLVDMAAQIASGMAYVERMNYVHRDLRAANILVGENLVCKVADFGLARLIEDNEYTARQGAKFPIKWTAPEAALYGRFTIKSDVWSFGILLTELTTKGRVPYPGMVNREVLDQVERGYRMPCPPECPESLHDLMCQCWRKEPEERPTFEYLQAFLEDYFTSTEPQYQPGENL
row,Structure (SMILES),IC50 [nM]
1,COc1cc2ncnc(Nc3cc(OC)c(OC)c(OC)c3)c2cc1OC,280
2,COc1cc2nccc(Nc3cc(OC)c(OC)c(OC)c3)c2cc1OC,200
3,COc1cc2c(Nc3cc(OC)c(OC)c(OC)c3)c(C#N)cnc2cc1OCCCN1CCCCC1,5.3
4,CCCCCCCCCCCCOc1c(OC)cc(Nc2c(C#N)cnc3cc(OC)c(OC)cc23)cc1OC,180
5,COc1cc2ncnc(Nc3cc(OC)c(OC(C)(C)C)c(OC)c3)c2cc1OC,2700
6,COc1cc2ncnc(Nc3cc(OC)c(OC(C)C)c(OC)c3)c2cc1OC,830
7,CCCCCCCCCCCCOc1c(OC)cc(Nc2ncnc3cc(OC)c(OC)cc23)cc1OC,5200
8,CCOC(=O)c1cnc2cc(OC)c(OC)cc2c1Nc1cc(OC)c(OC)c(OC)c1,> 10000
9,CCCCOc1c(OC)cc(Nc2ncnc3cc(OC)c(OC)cc23)cc1OC,490
10,COc1cc2ncc(C#N)c(Nc3cc(OC)c(OC)c(OC)c3C)c2cc1OC,470
11,CCOc1c(OC)cc(Nc2ncnc3cc(OC)c(OC)cc23)cc1OC,340
12,COc1cc2c(Nc3cc(OC)c(OC)c(OC)c3)c(C#N)cnc2cc1OCCCN1CCC(O)CC1,5.5
13,COc1cc(Nc2c(C#N)cnc3cc(OC)c(OC)cc23)cc(OC)c1,980

# The remaining lines, values ahead:
row,IC50 [nM],Structure (SMILES)
1,> 10000,COc1cc2ncc(CO)c(Nc3cc(OC)c(OC)c(OC)c3)c2cc1OC
2,110,COc1cc2ncc(C#N)c(Nc3cc(OC)c(OC(C)C)c(OC)c3)c2cc1OC
3,63,CCOc1c(OC)cc(Nc2c(C#N)cnc3cc(OC)c(OC)cc23)cc1OC
4,35,COc1cc2ncc(C#N)c(Nc3cc(OC)c(OC)c(OC)c3)c2cc1OC
5,290,COc1cc2ncc(C#N)c(Oc3cc(OC)c(OC)c(OC)c3)c2cc1OC
6,950,COc1ccc(Nc2c(C#N)cnc3cc(OC)c(OC)cc23)cc1OC
7,170,COc1cc2ncc(C#N)c(Nc3cc(OC)c(OC)c(OC)c3Br)c2cc1OC

# Target: T1, Proto-oncogene tyrosine-protein kinase Src
# Experiment: Inhibition of Src kinase at 1000 nM ATP
# Procedure, shortened: (§1)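 ATP-dependence study in the same ELISA format. Human c-Src protein (3 units/reaction) and cdc2 substrate peptide were in Tris-HCl pH 7.5 buffer with MgCl₂, EGTA and Na₃VO₄. Compound preincubation was 10 min at 30 °C. The reaction was started with ATP at four final levels (100, 500, 1000, 5000), run 1 h at 30 °C and stopped with EDTA. IC50 was determined at each ATP level.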
row,Structure (SMILES),IC50 [nM]
1,COc1cc2ncc(C#N)c(Nc3cc(OC)c(OC)c(OC)c3)c2cc1OC,190

# Target: T1, Proto-oncogene tyrosine-protein kinase Src
# Experiment: Inhibition of Src kinase at 100 nM ATP
# Procedure, shortened: as §1
row,Structure (SMILES),IC50 [nM]
1,COc1cc2ncc(C#N)c(Nc3cc(OC)c(OC)c(OC)c3)c2cc1OC,34

# Target: T1, Proto-oncogene tyrosine-protein kinase Src
# Experiment: Inhibition of Src kinase at 5000 nM ATP
# Procedure, shortened: as §1
row,Structure (SMILES),IC50 [nM]
1,COc1cc2ncc(C#N)c(Nc3cc(OC)c(OC)c(OC)c3)c2cc1OC,650

# Target: T1, Proto-oncogene tyrosine-protein kinase Src
# Experiment: Inhibition of Src kinase at 500 nM ATP
# Procedure, shortened: as §1
row,Structure (SMILES),IC50 [nM]
1,COc1cc2ncc(C#N)c(Nc3cc(OC)c(OC)c(OC)c3)c2cc1OC,108
